IMP-1 inh = IMP-1 metallo-beta-lactamase inhibitors, primary screen, biochemical, epi-absorbance readout, Pseudomonas aeruginosa enzyme | purified IMP-1, nitrocefin hydrolysis, epi-absorbance fluorescence | AID 1556, 2009 | inhibition, % at 5.6 µM | 290,000 tested, 0.45% active | metallo-beta-lactamase IMP-1 (Pseudomonas aeruginosa);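 active = inhibition above the mean plus 3 SD of all compounds in the same screening run, cut at about 4.5% in these data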;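 note: 0% = IMP-1 with DMSO and 100% = DMSO wells lacking enzyme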
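assay system = purified recombinant IMP-1 metallo-beta-lactamase enzyme | schedule = 15 min preincubation plus 25 min reaction at 25 °C | signal = Epi-absorbance fluorescence, 480 nm excitation, 530 nm emission | read-out basis = percent inhibition from optical density relative to buffer-blank wells | controls = IMP-1 with DMSO as 0%, enzyme-free DMSO as 100%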
VIM-2 inhibitor = VIM-2 metallo-beta-lactamase inhibitors, primary screen, biochemical, epi-absorbance readout, Pseudomonas aeruginosa enzyme; purified VIM-2, nitrocefin hydrolysis, epi-absorbance fluorescence; inhibition, % at 5.6 µM; 290,000 tested, 0.89% active; AID 1527, 2009;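 active = inhibition above the mean of all tested compounds plus 3 SD, cutoff set per screening run, cut at about 7.5% in these data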;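 note: red hydrolysis product quenches plate fluorescence so inhibitors raise well fluorescence; 0% = enzyme with DMSO and 100% = DMSO without enzyme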
HTR2A ag = mouse Htr2a agonists via beta-arrestin recruitment, primary screen, cell-based, luminescence; CHO-K1 mHTR2A beta-arrestin complementation; percent of 30 µM serotonin response; activation, % at 7.6 µM; 360,000 tested, 0.66% active; AID 624169, 2012;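 active = activation above a run cutoff, the mean activation of all tested compounds plus 3 SD, cut at about 14% in these data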;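 note: 0% = plate median of compound wells and 100% = 30 µM serotonin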
Target sequence (P35363 whole entry, looked up): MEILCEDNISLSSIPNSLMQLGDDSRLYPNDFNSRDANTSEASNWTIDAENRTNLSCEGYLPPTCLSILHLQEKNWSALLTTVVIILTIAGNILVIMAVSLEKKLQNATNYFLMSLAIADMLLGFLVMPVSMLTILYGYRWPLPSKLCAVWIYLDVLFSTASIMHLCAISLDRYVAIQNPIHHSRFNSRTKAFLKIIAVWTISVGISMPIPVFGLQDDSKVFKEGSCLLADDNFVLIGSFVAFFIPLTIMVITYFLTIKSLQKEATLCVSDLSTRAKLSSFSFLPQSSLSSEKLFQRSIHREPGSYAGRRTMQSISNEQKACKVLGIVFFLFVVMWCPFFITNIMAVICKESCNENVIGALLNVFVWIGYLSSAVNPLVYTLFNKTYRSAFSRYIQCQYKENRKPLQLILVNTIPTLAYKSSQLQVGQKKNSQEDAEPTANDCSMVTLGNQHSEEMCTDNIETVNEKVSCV
dFosB act-1 = activators of delta FosB homodimer, primary screen, biochemical, fluorescence polarization, TAMRA-CDK5 oligo, single point; purified delta FosB; percent of positive-control signal above neutral wells; activation, % at 25 µM; 340,000 tested, 0.99% active; AID 493131, 2011;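 active = mean activation above about 17%, with every replicate also reaching it, limit read from the data, passing the limit was not always enough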
dFosB act-2 = activators of mouse delta FosB DNA binding, confirmation, biochemical, fluorescence polarization, TAMRA-CDK5 oligo, cherry-picked samples. 2,400 tested, under 10 active. shares compounds with dFosB act-1. activation, % at 24.9 µM. purified delta FosB; normalised: neutral wells 0, positive control 100. AID 588690, 2011;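 active = highest replicate activation at or above 34% and every replicate reaching that threshold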;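 note: higher polarization means more probe DNA bound by delta FosB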
* hit, by the source's call. Rows were chosen to be rich in hits. Some 2.5% of all compounds tested hit in one or more screens of this group.

`O=C(Nc1ccc(Cl)cc1)c1ccc(OC2CSC2)cc1` gave IMP-1 inh -4, VIM-2 inhibitor -1, HTR2A ag -3, dFosB act-1 21* and dFosB act-2 6.
Screening Nc1sc(-c2ccccc2)cc1-c1n[nH]c(=S)n1C1CCCCC1 returned IMP-1 inh -4, VIM-2 inhibitor -3, HTR2A ag 4 and dFosB act-1 -8.
For Cc1ccc(C)c(NC(=O)Cn2nnc(C(=O)NCc3cccs3)c2N)c1 the results were IMP-1 inh -1, VIM-2 inhibitor -1, HTR2A ag -3 and dFosB act-1 -2.
For COc1ccc(C(=O)Nn2c(SCC(=O)N3CCC(C)CC3)nc3ccccc3c2=O)cc1 the results were IMP-1 inh 0, VIM-2 inhibitor -2, HTR2A ag -2, dFosB act-1 29* and dFosB act-2 3.
CCOC(=O)C1(C)CCCCN1C(=O)c1ccc(N(C)C)cc1 (stereo not drawn) was read as HTR2A ag 5.
CCOc1ccc(CCNC(=O)C2CCCN(S(=O)(=O)N3CC(C)CC(C)C3)C2)cc1OCC (stereo not drawn) was read as IMP-1 inh -1, VIM-2 inhibitor -2, HTR2A ag -7 and dFosB act-1 -3.
For COc1ccccc1NC(=O)Cn1nnc(C(=O)NCCc2ccccc2)c1N the results were IMP-1 inh 0, VIM-2 inhibitor 1, HTR2A ag 5, dFosB act-1 40* and dFosB act-2 1.
For Cn1nc(CC(=O)N2CCN(c3ccccc3)CC2)c2ccccc2c1=O the results were IMP-1 inh -2, VIM-2 inhibitor 1, HTR2A ag -3 and dFosB act-1 -8.
Screening O=C(c1cc(S(=O)(=O)N2CCC3(CC2)OCCO3)ccc1F)N1CCCCC1 returned IMP-1 inh -1, VIM-2 inhibitor -4, HTR2A ag -2 and dFosB act-1 -4.
`COc1ccc(C(=O)Nc2ccc(-c3nnn(CC(=O)N4CCN(C(=O)c5ccco5)CC4)n3)cc2)cc1` gave IMP-1 inh -1, VIM-2 inhibitor -2, HTR2A ag 1, dFosB act-1 68* and dFosB act-2 -1.
Screening O=C(Nc1cccnc1)c1cccc(-c2cc3ccccc3oc2=O)c1 returned IMP-1 inh -1, VIM-2 inhibitor 1, HTR2A ag -1, dFosB act-1 46* and dFosB act-2 2.
Screening Fc1ccc(NC(=S)N2CCN(c3cccc(C(F)(F)F)c3)CC2)cc1 returned IMP-1 inh -4, VIM-2 inhibitor -4, HTR2A ag 14 and dFosB act-1 -1.
For CC(C)c1ccc(NC(=O)Cn2nnc(C(=O)NCc3ccc4c(c3)OCO4)c2N)cc1 the results were IMP-1 inh 0, VIM-2 inhibitor -7, HTR2A ag 3, dFosB act-1 31* and dFosB act-2 -3.
Cc1ccc(C(=O)/C=C/c2cc(C#N)n(C)c2C)cc1 was read as IMP-1 inh -5, VIM-2 inhibitor -3, HTR2A ag 0 and dFosB act-1 -12.
Screening COc1cc(C(=O)NCCc2ccc(S(N)(=O)=O)cc2)ccc1OCc1c(C)noc1C returned HTR2A ag -4, dFosB act-1 26* and dFosB act-2 2.
`CCc1ccc(CN2CCN(c3ncccn3)CC2)cc1` gave IMP-1 inh -4, VIM-2 inhibitor -1, HTR2A ag 8 and dFosB act-1 -8.
For CCOc1cc(/C=N\Nc2nc(Nc3ccccc3)nc(N3CCOCC3)n2)ccc1OC(=O)c1ccco1 the results were IMP-1 inh -3, VIM-2 inhibitor -4, HTR2A ag -2, dFosB act-1 48* and dFosB act-2 -2.
For Cc1c(C(=O)Nc2ccc(-c3nnc4n3CCCCC4)cc2)oc2c1ccc1ccccc12 the results were IMP-1 inh -3, VIM-2 inhibitor 1, HTR2A ag -2, dFosB act-1 32* and dFosB act-2 4.
`CCC(C(=O)NCCN1CCOCC1)n1c2ccccc2c2nc(=O)cc(C)n21` (stereo not drawn) gave IMP-1 inh -2, VIM-2 inhibitor -2, HTR2A ag -3 and dFosB act-1 3.
`COc1ccc(CCNC(=O)c2nnn(CC(=O)Nc3c(C)cc(C)cc3C)c2N)cc1OC` gave IMP-1 inh -3, VIM-2 inhibitor -2, HTR2A ag 1, dFosB act-1 80* and dFosB act-2 3.
`NC(=O)c1cnc(Cc2c[nH]c3ccccc23)c(I)c1` gave HTR2A ag -5.
`O=C(Nc1cccc([N+](=O)[O-])c1)c1cccc(C(=O)Nc2cccc([N+](=O)[O-])c2)c1` gave IMP-1 inh 8.7*, VIM-2 inhibitor -1, HTR2A ag 3, dFosB act-1 34* and dFosB act-2 -1.
`Cc1cc(NC(=O)c2ccc(Br)c([N+](=O)[O-])c2)no1` gave IMP-1 inh 1, VIM-2 inhibitor 1, HTR2A ag -2, dFosB act-1 46* and dFosB act-2 1.
For Cc1cc(C)n(CCCNC(=O)CCNS(=O)(=O)c2ccccc2C(F)(F)F)n1 the results were IMP-1 inh -2, VIM-2 inhibitor 1, HTR2A ag -4 and dFosB act-1 2.
For COc1ccc(CCC(=O)Nc2ccc(-c3noc(-c4ccc(OC)c(OC)c4)n3)cc2)cc1 the results were IMP-1 inh -2, VIM-2 inhibitor -3, HTR2A ag -2, dFosB act-1 29* and dFosB act-2 3.
Screening CN1CCN(C2=Nc3cc(Cl)ccc3Nc3ccccc32)CC1 returned IMP-1 inh -5, VIM-2 inhibitor -3 and dFosB act-1 -1.
Screening Cc1cccc(S(=O)Cc2ccc(C(=O)N3CCN(C(=O)c4ccco4)CC3)o2)c1 (stereo not drawn) returned IMP-1 inh -3, VIM-2 inhibitor -5, HTR2A ag 4 and dFosB act-1 -4.
`O=C(c1ccc(-c2ccccc2)cc1)N1CCN(c2nc3ccccc3o2)CC1` gave IMP-1 inh 1, VIM-2 inhibitor 0, HTR2A ag 3 and dFosB act-1 0.
`COc1ccc(Cl)cc1-c1n[nH]c(=S)n1C` gave IMP-1 inh -2, VIM-2 inhibitor -2, HTR2A ag -1 and dFosB act-1 -9.
Screening COc1ccccc1CNC(=O)C1CCCN(S(=O)(=O)c2cccc3nonc23)C1 (stereo not drawn) returned IMP-1 inh 0, VIM-2 inhibitor -2, HTR2A ag 4 and dFosB act-1 -6.
Screening CNC(=O)c1c(NC(=O)CCS(=O)(=O)c2ccc(C)cc2)sc2c1CCN(C(=O)OC)C2 returned HTR2A ag -1 and dFosB act-1 -13.

Screens from PubChem.
